Data published in ChEMBL document CHEMBL1153403, “Design, synthesis, and evaluation of novel fluoroquinolone-aminoglycoside hybrid antibiotics” (J Med Chem, 2009).
≈ marks a conversion by molar mass, not a printed value.

How the values were obtained:
[1] = Activity at aminoglycoside 3'-phosphotransferase 3a
[2] = test system: Escherichia coli; test: Resistance index, MIC for aminoglycosides-resistant Escherichia coli BL21 harboring pETSACG1 expressing APH(3')-3a enzyme to MIC for Escherichia coli BL21; format: functional
How it was run: (§1)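 Ratio of MIC on the plasmid-bearing resistant strain to MIC on its background strain (pETSACG1 vs BL21; pET9d or pSF815 vs XL1 blue). MICs by NCCLS double microdilution from starting concentrations of 384 and 1.5 µg/mL, in duplicate, two to four experiments.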

[3] = test system: Escherichia coli; test: Resistance index, MIC for aminoglycosides-resistant Escherichia coli XL1-blue harboring pET9d expressing APH(3')-1a enzyme to MIC for Escherichia coli XL1-blue; format: functional; how it was run: as §1
[4] = test system: Escherichia coli; test: Antibacterial activity against Escherichia coli R477-100 by double-microdilution method; format: functional
[5] = test system: Bacillus subtilis; test: Antibacterial activity against aminoglycosides-susceptible Bacillus subtilis ATCC 6633 by double-microdilution method; format: functional
[6] = test system: Escherichia coli; test: Antibacterial activity against Escherichia coli BL21 by double-microdilution method; format: functional
[7] = test system: Escherichia coli; test: Antibacterial activity against kanamycin-resistant Escherichia coli AG100B expressing aminoglycosides resistant APH(3')-1 enzyme by double-microdilution method; format: functional
[8] = test system: Escherichia coli; test: Antibacterial activity against aminoglycosides-resistant Escherichia coli XL1-blue harboring pSF815 expressing AAC(6')-APH(2'') enzyme by double-microdilution method; format: functional
[9] = test system: Escherichia coli; test: Resistance index, MIC for aminoglycosides-resistant Escherichia coli XL1-blue harboring pSF815 expressing AAC(6')-APH(2'') enzyme to MIC for Escherichia coli XL1-blue; format: functional; how it was run: as §1
[10] = test system: Escherichia coli; test: Antibacterial activity against Escherichia coli XL1-blue by double-microdilution method; format: functional
[11] = test system: Escherichia coli; test: Antibacterial activity against kanamycin-resistant Escherichia coli AG100A expressing aminoglycosides resistant APH(3')-1 enzyme by double-microdilution method; format: functional
[12] = test system: Escherichia coli; test: Antibacterial activity against aminoglycosides-resistant Escherichia coli BL21 harboring pETSACG1 expressing APH(3')-3a enzyme by double-microdilution method; format: functional
[13] = test system: Escherichia coli; test: Antibacterial activity against Escherichia coli ATCC 25922 by double-microdilution method; format: functional
[14] = Ratio of kcat/km for aminoglycoside 3'-phosphotransferase 3a
[15] = test system: Staphylococcus aureus; test: Antibacterial activity against methicillin-resistant Staphylococcus aureus ATCC 43300 by double-microdilution method; format: functional
[16] = test system: Escherichia coli; test: Antibacterial activity against aminoglycosides-resistant Escherichia coli XL1-blue harboring pET9d expressing APH(3')-1a enzyme by double-microdilution method; format: functional
[17] = test system: Escherichia coli; test: Inhibition of protein synthesis in Escherichia coli S30 extracts assessed as luciferase activity after 1 hr by coupled transcription/translation assay; format: functional
How it was run: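 Coupled transcription/translation of the pBESTluc plasmid in E. coli S30 extract with varying compound concentrations, 37 °C for 60 min. Reactions were cooled on ice, diluted in Tris-phosphate pH 7.8 reagent, and luciferase luminescence was read immediately after substrate addition. IC50 came from concentration-response curves fitted to at least two independent experiments.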

[18] = Inhibition of Escherichia coli topoisomerase 4 assessed as reduction in supercoiled pBR322 DNA relaxation activity after 30 mins by electrophoresis
How it was run: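 E. coli TopoIV relaxation of supercoiled pBR322 in 40 mM HEPES-KOH pH 7.6 with 100 mM potassium glutamate, 10 mM Mg(OAc)₂, 10 mM DTT, 1 mM ATP and 50 µg/mL albumin. Incubated 37 °C for 30 min, stopped with EDTA, loading dye and chloroform/isoamyl alcohol, then run on 1% agarose. Supercoiled DNA percentage was quantified from gel images. IC50 is the 50% reduction versus drug-free control.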

[19] = Inhibition of Escherichia coli DNA gyrase assessed as reduction in relaxed pBR322 DNA supercoiling activity after 1 hr by electrophoresis
How it was run: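 Supercoiling of relaxed pBR322 (12.5 ng/µL) by E. coli DNA gyrase in 35 mM Tris-Cl pH 7.5 with 24 mM KCl, 4 mM MgCl₂, 2 mM DTT, 1.8 mM spermidine, 1 mM ATP, 6.5% glycerol and 0.1 mg/mL BSA. Incubated 37 °C for 1 h, stopped with loading dye plus chloroform/isoamyl alcohol, and resolved on 1% agarose. IC50 is the concentration halving activity versus drug-free control.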

[20] = Escherichia coli, 1 h, read-out: IC50

| SMILES | Km [1] [µM] | kcat [1] [s⁻¹] | Ratio [2] | Ratio [3] | MIC [4] [µg/mL] | MIC [5] [µg/mL] | MIC [6] [µg/mL] | MIC [7] [µg/mL] | MIC [8] [µg/mL] | Ratio [9] | MIC [10] [µg/mL] | MIC [11] [µg/mL] | MIC [12] [µg/mL] | MIC [13] [µg/mL] | kcat/Km [14] [×10⁴ /M/s] | MIC [15] [µg/mL] | MIC [16] [µg/mL] | IC50 [17, 20] [µM] | IC50 ([18]; read-out: IC50) [µM] | IC50 ([19]; read-out: IC50) [µM] | further results |
| --- | --- | --- | --- | --- | --- | --- | --- | --- | --- | --- | --- | --- | --- | --- | --- | --- | --- | --- | --- | --- | --- |
| NC[C@@H]1O[C@H](O[C@H]2[C@@H](O)[C@H](O[C@@H]3[C@@H](O)[C@H](N)C[C@H](N)[C@H]3O[C@H]3O[C@H](CN)[C@@H](O)[C@H](O)[C@H]3N)O[C@@H]2C(=O)NCc2cn(CC(O)CN3CCN(c4cc5c(cc4F)c(=O)c(C(=O)O)cn5C4CC4)CC3)nn2)[C@H](N)[C@@H](O)[C@@H]1O (some centres not stated) | 86.8 | 2.5 | 1 | 2 | 6 (≈ 5.47 µM) | 3 (≈ 2.74 µM) | 0.2 (≈ 0.182 µM) | 12 (≈ 10.9 µM) | 48 (≈ 43.8 µM) | 8 | 6 (≈ 5.47 µM) | 0.75 (≈ 0.684 µM) | 0.2 (≈ 0.182 µM) | 3 (≈ 2.74 µM) | 2.9 | 12 (≈ 10.9 µM) | 12 (≈ 10.9 µM) |  |  |  |  |
| NC[C@@H]1O[C@H](O[C@H]2[C@@H](O)[C@H](O[C@@H]3[C@@H](O)[C@H](N)C[C@H](N)[C@H]3O[C@H]3O[C@H](CN)[C@@H](O)[C@H](O)[C@H]3N)O[C@@H]2CO)[C@H](N)[C@@H](O)[C@@H]1O [FRAMYCETIN] | 5.7 | 2.4 | 8 | 16 | 24 (≈ 39 µM) | 1.5 (≈ 2.44 µM) | 6 (≈ 9.76 µM) | 384 (≈ 625 µM) | > 384 | >64 | 6 (≈ 9.76 µM) | 96 (≈ 156 µM) | 48 (≈ 78.1 µM) | 48 (≈ 78.1 µM) | 42 | 384 (≈ 625 µM) | 96 (≈ 156 µM) | 10.5 |  |  | IC50 [18]: Not Active; IC50 [19]: Not Active |
| NC[C@@H]1O[C@H](O[C@H]2[C@@H](O)[C@H](O[C@@H]3[C@@H](O)[C@H](N)C[C@H](N)[C@H]3O[C@H]3O[C@H](CN)[C@@H](O)[C@H](O)[C@H]3N)O[C@@H]2C(=O)Nc2ccc(-c3cn(Cc4ccc(CN5CCN(c6cc7c(cc6F)c(=O)c(C(=O)O)cn7C6CC6)CC5)cc4)nn3)cc2)[C@H](N)[C@@H](O)[C@@H]1O |  |  | 1 | 1 | 1.5 (≈ 1.25 µM) | 1.5 (≈ 1.25 µM) | 0.4 (≈ 0.332 µM) | 3 (≈ 2.49 µM) | 24 (≈ 19.9 µM) | 8 | 3 (≈ 2.49 µM) | 0.75 (≈ 0.623 µM) | 0.4 (≈ 0.332 µM) | 3 (≈ 2.49 µM) |  | 3 (≈ 2.49 µM) | 3 (≈ 2.49 µM) | 16.7 | 0.55 | 0.085 |  |
| O=C(O)c1cn(C2CC2)c2cc(N3CCNCC3)c(F)cc2c1=O [CIPROFLOXACIN] |  |  |  |  |  | 0.02 (≈ 0.0604 µM) | < 0.005 |  |  |  |  | < 0.005 |  |  |  | 0.2 (≈ 0.604 µM) |  |  | 10.8 | 1.3 | IC50 [17]: Not Active |
| NC[C@@H]1O[C@H](O[C@H]2[C@@H](O)[C@H](O[C@@H]3[C@@H](O)[C@H](N)C[C@H](N)[C@H]3O[C@H]3O[C@H](CN)[C@@H](O)[C@H](O)[C@H]3N)O[C@@H]2C(=O)Nc2ccc(-c3cn(CC(O)CN4CCN(c5cc6c(cc5F)c(=O)c(C(=O)O)cn6C5CC5)CC4)nn3)cc2)[C@H](N)[C@@H](O)[C@@H]1O (some centres not stated) |  |  |  |  | 6 (≈ 5.18 µM) | 6 (≈ 5.18 µM) |  | 6 (≈ 5.18 µM) |  |  |  | 0.75 (≈ 0.648 µM) |  | 3 (≈ 2.59 µM) |  | 24 (≈ 20.7 µM) |  | 2.2 | 0.58 | 0.073 |  |
| NC[C@@H]1O[C@H](O[C@H]2[C@@H](O)[C@H](O[C@@H]3[C@@H](O)[C@H](N)C[C@H](N)[C@H]3O[C@H]3O[C@H](CN)[C@@H](O)[C@H](O)[C@H]3N)O[C@@H]2COCc2cn(CCN3CCN(c4cc5c(cc4F)c(=O)c(C(=O)O)cn5C4CC4)CC3)nn2)[C@H](N)[C@@H](O)[C@@H]1O |  |  | 1 | 4 | 3 (≈ 2.85 µM) | 0.75 (≈ 0.712 µM) | 0.2 (≈ 0.19 µM) | 12 (≈ 11.4 µM) | 12 (≈ 11.4 µM) | 4 | 3 (≈ 2.85 µM) | 0.38 (≈ 0.361 µM) | 0.2 (≈ 0.19 µM) | 3 (≈ 2.85 µM) |  | 6 (≈ 5.7 µM) | 12 (≈ 11.4 µM) | 18.1 | 7.9 | 0.041 |  |
